In the library only some 1.5% were active in any assay of this set; here they are far more common.
Jurkat NFkB inh = lowers PMA/ionomycin-induced NF-kB signal in Jurkat cells; PMA/ionomycin-induced NF-kB luciferase reporter, luminescence; 330,000 compounds, 0.53% hits; AID 435003; inhibition, % at 4 µM; in the data active = inhibition above about 50%
NR2E3 ag-1 = activates human NR2E3 receptor. inhibition of corepressor binding, % at 3.98 µM. AID 602229. 360,000 compounds, 0.35% hits. CHO-S Gal4-NCOR/VP16-NR2E3 two-hybrid, luciferase;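 active = inhibition above the mean of all tested compounds plus 3 SD, cut at about 70% in these data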;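 note: 0% = DMSO with NR2E3 transfected cells and 100% = cells lacking NR2E3 construct; higher means lower luciferase signal from less NR2E3 corepressor binding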
Target sequence (Q9Y5X4 whole entry, looked up, the tested form may be a part): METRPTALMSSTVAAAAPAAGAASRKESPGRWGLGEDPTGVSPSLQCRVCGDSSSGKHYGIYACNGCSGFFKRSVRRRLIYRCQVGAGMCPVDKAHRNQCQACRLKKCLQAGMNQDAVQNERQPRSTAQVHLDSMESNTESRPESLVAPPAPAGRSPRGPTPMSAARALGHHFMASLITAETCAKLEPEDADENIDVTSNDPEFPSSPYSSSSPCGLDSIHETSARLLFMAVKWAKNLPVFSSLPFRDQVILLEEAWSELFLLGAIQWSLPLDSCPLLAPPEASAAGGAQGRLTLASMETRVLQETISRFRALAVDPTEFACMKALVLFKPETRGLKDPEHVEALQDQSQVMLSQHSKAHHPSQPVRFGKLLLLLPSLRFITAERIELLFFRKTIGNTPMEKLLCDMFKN
697 NFkB inh = inhibitors of the PMA/ionomycin-induced NF-kB reporter in 697 B cells; 697 B-cell NF-kB luciferase reporter, 16 h; inhibition, % at 4 µM; 330,000 compounds, 0.33% hits; AID 435022; in the data active = inhibition above about 35%
NR2E3 ag-2 = agonists of human nuclear receptor NR2E3; Q9Y5X4; GST-NR2E3/biotin-RetCOR TR-FRET, 1536-well; inhibition of corepressor binding, % at 4.78 µM; 320,000 compounds, 0.12% hits; AID 2300;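 active = percent inhibition above the cutoff of mean plus 3 SD of all tested compounds, set per screening campaign, cut at about 20% in these data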;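 note: 0% = DMSO wells and 100% = biotin wells as full block of FRET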
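Test system – NR2E3–RetCOR corepressor complex · Quantity – NR2E3 fusion 1.35 nM · Buffer or medium – Tris pH 7.5 · Incubation – Compound–protein incubation for 5 h at 4 °C · Technique – TR-FRET, Eu(K)-anti-GST donor, streptavidin-D2 acceptor, ex 340, em 617/671 nm · Evaluation – percent inhibition of 671/617 nm emission ratio versus biotin and DMSO controls · Plate – 1536-well format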
GASC-1 inh = inhibitors of human GASC-1 (JMJD2C) demethylase; Q9H3R0; GST-JMJD2C(1-420) H3K9me3 demethylation, DELFIA europium; inhibition, % at 2.35 µM; 330,000 compounds, 0.069% hits;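 active = more than half of a compound's replicate wells show inhibition beyond 50%, single wells judged on their own value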;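 note: signal counts dimethyl H3K9 product captured on neutravidin plate; 0% = median of DMSO wells and 100% = 0.3 times that DMSO median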
GalR3 antagonist = antagonists of human GalR3; HEK293 GalR3-CNG cAMP membrane potential fluorescence; galR3 body fused to GalR1 C-terminus; 360,000 compounds, 0.44% hits; AID 651719; inhibition, % at 3 µM;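 active = inhibition above the screen-wide average plus 3 SD, cut at about 13% in these data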;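 note: forskolin and galanin both at EC90 stimulate the cells; cAMP rise reported by CNG channel membrane potential dye signal; 0% = forskolin plus galanin with DMSO and 100% = forskolin alone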
Target sequence (O60755 1-299 limits assumed): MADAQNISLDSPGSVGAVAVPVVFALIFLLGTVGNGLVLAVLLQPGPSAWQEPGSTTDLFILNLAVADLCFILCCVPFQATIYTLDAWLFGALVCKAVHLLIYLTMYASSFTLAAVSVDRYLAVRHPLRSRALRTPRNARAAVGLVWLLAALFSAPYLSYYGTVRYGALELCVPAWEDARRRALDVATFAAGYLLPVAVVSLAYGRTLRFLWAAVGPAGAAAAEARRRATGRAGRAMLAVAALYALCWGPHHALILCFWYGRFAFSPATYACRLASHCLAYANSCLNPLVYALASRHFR
Jurkat NFkB conf = inhibitors of the PMA/ionomycin-induced NF-kB reporter in Jurkat cells, retest | shares compounds with Jurkat NFkB inh | inhibition, % at 4 µM | AID 435020 | Jurkat NF-kB luciferase, 16 h | 2,700 compounds, 27% hits;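 active = inhibition reaching about 45% at 4 µM in either replicate, limit read from the data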;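 note: plate controls were PMA/ionomycin stimulated DMSO wells for no effect and unstimulated DMSO wells for full effect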
697 NFkB conf = lowers PMA/ionomycin-induced NF-kB signal in 697 B cells. shares compounds with 697 NFkB inh. 697 B-cell NF-kB luciferase, 16 h. inhibition, % at 4 µM. 2,000 compounds, 35% hits. AID 449746; in the data active = inhibition mostly above about 28%, no sharp cut-off; inactive = mostly below about 22%
NR2E3 ag conf = confirmation of human NR2E3 agonists. shares compounds with NR2E3 ag-1. CHO-S mammalian two-hybrid NR2E3-NCOR, luciferase luminescence. inhibition, % at 3.98 µM. 2,300 compounds, 51% hits;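 active = average inhibition above a cutoff equal to the mean inhibition of all tested compounds plus one SD, cut at about 70% in these data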;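 note: 0% = DMSO in NR2E3 cells and 100% = DMSO in cells lacking NR2E3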
GAL4-VP16 luc = GAL4-VP16 reporter inhibition in NR2E3 agonist counterscreen; shares compounds with NR2E3 ag-1; CHO-S GAL4-VP16 luciferase reporter, luminescence; inhibition, % at 3.98 µM; 2,300 compounds, 29% hits; AID 624379;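 active = mean inhibition above a cutoff equal to the average over all tested compounds plus one standard deviation, cut at about 70% in these data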;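 note: luciferase from a UAS reporter driven by GAL4-VP16 transactivation; 0% = DMSO with VP16-transfected cells and 100% = DMSO with cells lacking VP16; higher means less reporter light so more repression of VP16 activity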
Starred values were filed as active, the others as inactive; i = inactive; nt = no result shown.

SMILES | Jurkat NFkB inh | NR2E3 ag-1 | 697 NFkB inh | NR2E3 ag-2 | GASC-1 inh | GalR3 antagonist | Jurkat NFkB conf | NR2E3 ag conf | GAL4-VP16 luc | others
CSc1ccc(COC(=O)c2cc([N+](=O)[O-])ccc2N2CCOCC2)cc1 | 81* | 61 | -85 | -1 | -1 | -5 | 66* | 12 | 27
COc1cccc(N2CCN(C(=O)c3ccc(CS(=O)c4ccccc4Cl)o3)CC2)c1 (stereo not drawn) | 56* | 48 | -35 | 0 | 9 | 3 | 53* | 16 | 16
O=C(NCCNc1ccnc2cc(Cl)ccc12)c1ccccc1F | 56* | 64 | -37 | 0 | -14 | -4 | 29 | 54 | 57
COc1cc(C(=O)NC2CCCc3c2cnn3-c2ccccc2F)cc(OC)c1OC (stereo not drawn) | 27 | 30 | -35 | -1 | 33 | -10 | nt | nt | nt
Nc1nonc1C(=O)NCCNCc1cc(Br)ccc1OCc1ccc(F)cc1 | 16 | 58 | -18 | 3 | 15 | -8 | nt | 63 | 59
Cc1cc(C)cc(NC(=O)c2ccc([N+](=O)[O-])o2)c1 | 87* | 84* | 25 | nt | -5 | -6 | 48* | 51 | 41
CCc1ccc(-c2nc(SCC(=O)N3CCOCC3)n[nH]2)cc1 | -9 | -8 | -19 | 5 | -18 | 2 | nt | nt | nt
Cc1cnc(NC(=O)C2CC(=O)N(c3cccc(Cl)c3)C2)s1 (stereo not drawn) | 75* | 86* | 0 | 4 | 4 | -3 | 72* | 100* | 52
COc1ccc(-c2c(C)nc3c(-c4ccsc4)cnn3c2N)cc1 | -196 | -73 | -252 | 2 | -24 | -10 | -76 | nt | nt | 697 NFkB conf=-165
Cc1ccc(C(CC(=O)O)NC(=O)CN2C(=O)c3ccccc3C2=O)cc1 (stereo not drawn) | 5 | 3 | 1 | -2 | -3 | -9 | nt | nt | nt
O=C(CCN1C(=O)NC2(CCCC2)C1=O)Nc1ccc(-c2nc3ccccc3s2)cc1 | -181 | -122 | -264 | -1 | nt | -7 | -80 | nt | nt | 697 NFkB conf=-332
C=CCn1c(SCC(=O)Nc2sccc2C(N)=O)nc2ccc(Cl)cc2c1=O | 18 | 69 | -25 | -1 | 1 | -7 | nt | 35 | 50
CCCCCCCCCn1c2c(c(=N)c3c1CCC3)CCCC2 | 97* | 95* | 58* | nt | -3 | nt | 81* | 98* | 96* | 697 NFkB conf=-13
Brc1cc(Cc2nnc(-c3ccccc3)o2)c(Br)s1 | 10 | -24 | 3 | -4 | -5 | -4 | nt | nt | nt
Cc1cc2sc3ccc(C#CC4(O)CCCCC4)cc3c(=O)c2cc1C | 83* | 60 | 88* | 5 | -1 | -3 | 97* | 86* | 36 | 697 NFkB conf=75*
Nc1cc(S(=O)(=O)N2CCCCC2)ccc1N1CCOCC1 | 6 | 12 | -2 | 0 | 0 | 3 | nt | nt | nt
Cc1ccnc(NC(=O)CCCOc2cc(=O)n(C)c3ccccc23)c1 | 66* | 58 | 61* | 1 | -3 | -8 | 58* | 73* | 28 | 697 NFkB conf=48*
N#CC(c1cccc(Cl)c1)c1ccc2c(C(F)(F)F)cc(C(F)(F)F)nc2n1 (stereo not drawn) | 58* | 110* | 66* | 1 | 0 | -2 | 59* | 99* | 91* | 697 NFkB conf=33*
O=C(CCN1CCCCC1)N/N=C/c1c[nH]c2ccccc12 | -16 | 14 | 7 | 3 | 7 | 2 | nt | nt | nt
Cc1nn(-c2ccccc2Cl)c(Cl)c1/C=N/Nc1nc2ccccc2s1 | 67* | 52 | -223 | -4 | -2 | -2 | 86* | 77* | 67
COc1ccc2oc(C(=O)Nc3nccs3)c(C)c2c1 | -184 | -199 | -261 | -10 | 4 | 5 | -100 | nt | nt | 697 NFkB conf=-187
COc1cccc(NS(=O)(=O)c2ccc3c(c2)NC(=O)C(C)S3)c1 (stereo not drawn) | -5 | 58 | -21 | -3 | -1 | -9 | nt | 36 | 35
CN=c1scc(-c2cccs2)n1/N=C/c1ccccc1O | 77* | 95* | -15 | -2 | -6 | -7 | 82* | 90* | 82*
O=C(Nc1nc2ccccc2s1)c1ccc(OCC2CCCO2)cc1 (stereo not drawn) | -130 | -191 | -401 | 0 | -8 | -6 | nt | nt | nt | 697 NFkB conf=-373
COC(=O)c1ccc2nc(Nc3nc4c(F)cc(F)cc4s3)sc2c1 | 63* | 58 | -3 | 1 | 13 | -4 | 92* | 29 | -47
SMILES | Jurkat NFkB inh | NR2E3 ag-1 | 697 NFkB inh | NR2E3 ag-2 | GASC-1 inh | GalR3 antagonist | Jurkat NFkB conf | NR2E3 ag conf | GAL4-VP16 luc | others
CCCCCCCCC[n+]1cccc2c3ccccc3ccc21 | 71* | 82* | -23 | 4 | 4 | nt | 68* | 99* | 74*
Nc1nn(-c2ccccc2)c(N)c1N=Nc1ccccc1F | -30 | -210 | -444 | 1 | -1 | -5 | nt | nt | nt | 697 NFkB conf=-254
Cc1nn(C(C)(C)C)c(C)c1/C=N/OC(=O)Nc1ccc(Cl)cc1 | 75* | 97* | 52* | -1 | -4 | -7 | 95* | -3 | 91* | 697 NFkB conf=63*
O=C(Oc1ccc(-c2nnco2)cc1)C1CCN(C(=O)c2ccc(F)cc2)CC1 | 0 | 14 | -11 | 3 | -14 | 0 | nt | nt | nt
N#C/C(=C\c1ccc(N2CCOCC2)cc1)c1ccccc1 | -180 | -192 | -254 | 1 | 6 | -4 | -98 | nt | nt | 697 NFkB conf=-200
O=C(Nc1ccc2c(c1)Cc1ccccc1-2)c1ccccc1F | -161 | -157 | -323 | -4 | 3 | 2 | -139 | nt | nt | 697 NFkB conf=-202
CCOc1ccc(S(=O)(=O)N2CCCCC2)c2ccccc12 | -18 | 58 | -28 | 0 | 6 | -2 | nt | 55 | -10
N#Cc1nc(Nc2cccc(Cl)c2)c2ncn(C3CCCC3)c2n1 | -257 | -25 | -259 | -3 | -2 | -2 | -59 | nt | nt | 697 NFkB conf=-358
O=Nc1ccc(O)c2ncccc12 | 60* | 55 | i | -5 | 2 | 1 | 25 | 58 | 21 | 697 NFkB conf=i
COc1ccc(/C=C2/SC(=S)N(CCCC(=O)Nc3cccc(O)c3)C2=O)cc1 | 8 | 61 | 63* | 2 | -6 | -7 | nt | 1 | 60 | 697 NFkB conf=71*
CC(C)(C)c1ccc(-c2nc(-c3ccncc3)no2)cc1 | -193 | -60 | -355 | 1 | -3 | -8 | -69 | nt | nt | 697 NFkB conf=-379
CCN(c1ccccc1)S(=O)(=O)c1ccc(C(=O)NC2CCN(Cc3ccccc3)CC2)cc1 | 74* | 57 | 27 | nt | -9 | nt | 65* | 80* | 61
